As usually defined, the IC50 is the concentration that inhibits the measured activity by half. Low values mean greater potency, high ones weaker potency. Broadly, the EC50 is the concentration that produces a half-maximal response.

This note sets out measurements from ChEMBL document CHEMBL1139880, “Potent and selective agonists of human melanocortin receptor 5: cyclic analogues of alpha-melanocyte-stimulating hormone” (J Med Chem, 2007).

Test [1] has as its target Melanocortin receptor (M4 and M5) (Homo sapiens) (UniProt P32245+P33032). In words: Selectivity for human cloned MC5R over human cloned MC4R. In kind it is protein assay.
The target of test [2] is T1, Melanocortin receptor 4 (Homo sapiens, UniProt P32245). The test is described as follows: Agonist activity at human MC4R expressed in CHO cells assessed as cAMP accumulation at 5 uM relative to [125I]NDPalphaMSH. Particulars: filed as agonist. In kind it is functional, cell-based. Background: Changes in cAMP serve as a functional read-out for many G protein-coupled receptors.

Test [3] is filed under the species Homo sapiens. In words: Selectivity for human cloned MC5R over human cloned MC1bR.
For test [4], the species on record is Homo sapiens. In words: Selectivity for human cloned MC5R over human cloned MC3R.
Test [5] deals with T2, Melanocortin receptor 3 (Homo sapiens, UniProt P41968). The test is described as follows: Agonist activity at human MC3R expressed in CHO cells assessed as cAMP accumulation at 5 uM relative to [125I]NDPalphaMSH. In kind it is functional, cell-based.
For test [6], the target named is T2, Melanocortin receptor 3. In words: Agonist activity at human MC3R expressed in CHO cells assessed as cAMP accumulation at […] relative to [125I]NDPalphaMSH. The test is classed as functional, cell-based.
The target in test [7] is T1, Melanocortin receptor 4. The test is described as follows: Agonist activity at human MC4R expressed in CHO cells assessed as cAMP accumulation at 10 uM relative to [125I]NDPalphaMSH. The test is classed as functional, cell-based.
Test [8] addresses T2, Melanocortin receptor 3. In words: Agonist activity at human MC3R expressed in CHO cells assessed as cAMP accumulation at 10 uM relative to [125I]NDPalphaMSH. The test is classed as functional, cell-based.
The target of test [9] is T1, Melanocortin receptor 4. The test is described as follows: Agonist activity at human MC4R expressed in CHO cells assessed as cAMP accumulation at 1 uM relative to [125I]NDPalphaMSH. The test is classed as functional, cell-based.
Test [10] addresses T2, Melanocortin receptor 3. The test is described as follows: Agonist activity at human MC3R expressed in CHO cells assessed as cAMP accumulation at 1 uM relative to [125I]NDPalphaMSH. The test is classed as functional, cell-based.
The target of test [11] is T3, Melanocyte-stimulating hormone receptor (Homo sapiens, UniProt Q01726). In words: Displacement of [125I]NDPalphaMSH from human cloned melanocortin receptor 1b expressed in CHO cells. The test is classed as cell-based. Background: Displacement assays read how much labelled ligand stays bound in the presence of the test substance.
The target in test [12] is T2, Melanocortin receptor 3. The test is described as follows: Displacement of [125I]NDPalphaMSH from human cloned MC3R expressed in CHO cells. In kind it is cell-based.
Test [13] concerns the target T1, Melanocortin receptor 4. In words: Displacement of [125I]NDPalphaMSH from human cloned MC4R expressed in CHO cells. The test is classed as cell-based.
Test [14] has as its target T4, Melanocortin receptor 5 (Homo sapiens, UniProt P33032). In words: Agonist activity at human MC5R expressed in CHO cells assessed as cAMP accumulation. The test is classed as functional, cell-based.
The target in test [15] is T3, Melanocyte-stimulating hormone receptor. In words: Agonist activity at human melanocortin receptor 1b expressed in CHO cells assessed as cAMP accumulation. In kind it is functional, cell-based. Put shortly: (§1)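 Dissociated CHO cells were spun 5 min and resuspended in Earle's balanced salt solution with 10 mM HEPES pH 7.5, 5 mM MgCl2, 1 mM glutamine and 1 mg/mL BSA. They were incubated 40 min at room temperature with compound (0.003–5000 nM) plus 0.6 mM IBMX, then lysed with 0.1 M HCl. cAMP was measured by Flashplate cAMP assay.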

Test [16] addresses T4, Melanocortin receptor 5. In words: Displacement of [125I]NDPalphaMSH from human cloned MC5R expressed in CHO cells. In kind it is cell-based.
For test [17], the target named is T2, Melanocortin receptor 3. The test is described as follows: Agonist activity at human MC3R expressed in CHO cells assessed as cAMP accumulation. In kind it is functional, cell-based. In outline: as §1
For test [18], the target named is T2, Melanocortin receptor 3. The test is described as follows: Agonist activity at human MC3R expressed in CHO cells assessed as cAMP accumulation at 2 uM relative to [125I]NDPalphaMSH. In kind it is functional, cell-based.

A value given as a limit tells only on which side of the number the result lay.

T4 sequence (P33032 whole entry): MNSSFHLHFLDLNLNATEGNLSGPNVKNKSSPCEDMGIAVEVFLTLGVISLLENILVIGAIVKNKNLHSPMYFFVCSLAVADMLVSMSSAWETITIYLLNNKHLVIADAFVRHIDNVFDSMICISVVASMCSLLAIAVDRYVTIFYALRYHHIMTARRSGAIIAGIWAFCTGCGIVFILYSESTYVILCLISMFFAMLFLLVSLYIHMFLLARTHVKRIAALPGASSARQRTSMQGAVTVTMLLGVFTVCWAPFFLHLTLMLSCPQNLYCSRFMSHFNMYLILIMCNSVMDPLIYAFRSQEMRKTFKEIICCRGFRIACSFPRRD
Melanocortin receptor (M4 and M5) (Homo sapiens), sequence (P32245 whole entry, looked up): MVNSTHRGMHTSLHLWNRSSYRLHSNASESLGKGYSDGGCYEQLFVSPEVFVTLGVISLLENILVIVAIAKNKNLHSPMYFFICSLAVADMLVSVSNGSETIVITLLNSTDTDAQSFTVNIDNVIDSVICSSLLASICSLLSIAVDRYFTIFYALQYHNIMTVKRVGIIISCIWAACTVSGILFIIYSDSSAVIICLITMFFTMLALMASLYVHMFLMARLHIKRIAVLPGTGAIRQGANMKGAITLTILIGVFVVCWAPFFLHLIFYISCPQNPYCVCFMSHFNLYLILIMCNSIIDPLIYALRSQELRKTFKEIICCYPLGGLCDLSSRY
Melanocortin receptor (M4 and M5) (Homo sapiens), sequence (P33032 whole entry, looked up): as the sequence (P33032 whole entry) above
T1 sequence (P32245 whole entry): as the sequence (P32245 whole entry, looked up) above
T3 sequence (Q01726 whole entry): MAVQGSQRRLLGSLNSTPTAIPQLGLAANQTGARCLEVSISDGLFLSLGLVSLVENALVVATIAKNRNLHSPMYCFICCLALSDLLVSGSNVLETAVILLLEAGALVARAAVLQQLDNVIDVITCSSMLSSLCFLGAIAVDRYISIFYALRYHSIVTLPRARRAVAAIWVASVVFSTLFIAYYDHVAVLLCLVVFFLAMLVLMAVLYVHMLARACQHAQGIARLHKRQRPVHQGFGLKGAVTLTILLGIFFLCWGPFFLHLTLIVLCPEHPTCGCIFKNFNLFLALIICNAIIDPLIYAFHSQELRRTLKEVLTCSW
T2 sequence (P41968 whole entry): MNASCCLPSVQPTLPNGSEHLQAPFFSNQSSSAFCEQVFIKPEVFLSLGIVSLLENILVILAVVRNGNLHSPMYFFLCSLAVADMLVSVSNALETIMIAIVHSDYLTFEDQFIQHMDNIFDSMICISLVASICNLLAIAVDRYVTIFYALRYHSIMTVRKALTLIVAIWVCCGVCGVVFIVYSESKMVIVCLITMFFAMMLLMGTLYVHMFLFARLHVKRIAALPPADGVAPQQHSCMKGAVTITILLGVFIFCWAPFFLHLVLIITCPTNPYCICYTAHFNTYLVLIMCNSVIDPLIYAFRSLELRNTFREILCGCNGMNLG

`CCCC[C@H](NC(C)=O)C(=O)N[C@H]1CC(=O)NCCCC[C@@H](C(N)=O)NC(=O)[C@H](Cc2c[nH]c3ccccc23)NC(=O)[C@@H]2CCCN2C(=O)[C@H](Cc2ccc(-c3ccccc3)cc2)NC(=O)[C@@H]2CC3CCCCC3N2C1=O` (some centres undefined): the Ratio IC50 in test [1] turned out to be 470; in the test listed under Homo sapiens [3] it was 780; in the test filed under Homo sapiens [4], 440. Besides, the results for the Activity on Melanocortin receptor 4 [2] and at Melanocortin receptor 3 [5] were 97% and 1%, respectively.
Turning to `CCCC[C@H](NC(C)=O)C(=O)N[C@H]1CC(=O)NCCCC[C@@H](C(N)=O)NC(=O)[C@H](Cc2c[nH]c3ccccc23)NC(=O)[C@@H]2CCCN2C(=O)[C@H](Cc2ccc(-c3ccccc3)cc2)NC(=O)[C@@H]2CCCN2C1=O`, the Ratio IC50 in [1] was 340; in the test filed under Homo sapiens [3], 720; in the test listed under Homo sapiens [4] it was 217. For the same molecule, the Activity at Melanocortin receptor 3 [6] was 2%; on Melanocortin receptor 4 [7] (filed as partial agonist), 40%.
For the molecule `CCCC[C@H](NC(C)=O)C(=O)N[C@H]1CC(=O)NCCCC[C@@H](C(N)=O)NC(=O)[C@H](Cc2cc3ccccc3[nH]2)NC(=O)[C@@H]2CCCN2C(=O)[C@H](Cc2ccccc2)NC(=O)[C@H](Cc2cnc[nH]2)NC1=O`, the Activity on Melanocortin receptor 3 [8] was found to be 5%; on Melanocortin receptor 4 [7], 7%.
As for `CCCC[C@H](NC(C)=O)C(=O)N[C@H]1CC(=O)NCCCC[C@@H](C(N)=O)NC(=O)[C@H](Cc2c[nH]c3ccccc23)NC(=O)[C@@H]2CCCCN2C(=O)[C@H](Cc2ccc(-c3ccccc3)cc2)NC(=O)[C@H](C2CCCCC2)NC1=O`, the figures for the Activity at Melanocortin receptor 4 [9] (filed as partial agonist) and on Melanocortin receptor 3 [10] were 43% and 1%, respectively.
With `CCCC[C@H](NC(C)=O)C(=O)N[C@H]1CC(=O)NCCCC[C@@H](C(N)=O)NC(=O)[C@H](Cc2c[nH]c3ccccc23)NC(=O)[C@@H]2CCCCN2C(=O)[C@@H](Cc2ccc(-c3ccccc3)cc2)NC(=O)[C@H](Cc2c[nH]cn2)NC1=O`, the IC50 in [11] was 5.9 nM (antagonist); on Melanocortin receptor 3 [12], 1400 nM (antagonist); at Melanocortin receptor 4 [13], 570 nM (antagonist); on Melanocortin receptor 5 [16] it was 0.72 nM (antagonist). In addition, the values for the EC50 (on Melanocortin receptor 5 [14]; in test [15]; on Melanocortin receptor 3 [17]) were 0.37 nM (agonist), 3.3 nM (agonist) and 370 nM (agonist), respectively.
`CCCC[C@H](NC(C)=O)C(=O)N[C@H]1CC(=O)NCCCC[C@@H](C(N)=O)NC(=O)[C@H](Cc2c[nH]c3ccccc23)NC(=O)[C@@H]2CCCN2C(=O)[C@@H](Cc2ccc(OCC)cc2)NC(=O)[C@H](Cc2cnc[nH]2)NC1=O`: the IC50 in test [11] is 430 nM (antagonist); at Melanocortin receptor 3 [12] it was over 10000 nM; on Melanocortin receptor 5 [16] it was 340 nM (antagonist). Also, the EC50 on Melanocortin receptor 5 [14] is 270 nM (agonist); in test [15], 60 nM (agonist); at Melanocortin receptor 3 [17] it was over 2500 nM.
In the case of `CCCC[C@H](NC(C)=O)C(=O)N[C@H]1CC(=O)NCCCC[C@@H](C(N)=O)NC(=O)[C@H](Cc2c[nH]c3ccccc23)NC(=O)[C@@H]2CCCCN2C(=O)[C@H](Cc2ccc(-c3ccccc3)cc2)NC(=O)[C@@H]2CCCN2C1=O`, the Ratio IC50 in test [1] stood at 1060; in the test listed under Homo sapiens [3], 430; in the test listed under Homo sapiens [4] it was 1800. Further, the Activity was 9% on Melanocortin receptor 4 [9] and 8% at Melanocortin receptor 3 [18].
On to `CCCC[C@H](NC(C)=O)C(=O)N[C@H]1CC(=O)NCCCC[C@@H](C(N)=O)NC(=O)[C@H](Cc2cc3ccccc3[nH]2)NC(=O)[C@@H]2CCCN2C(=O)[C@@H](Cc2ccccc2)NC(=O)[C@H](Cc2cnc[nH]2)NC1=O`, for which the Activity at Melanocortin receptor 3 [8] was found to be 2%; at Melanocortin receptor 4 [7], 6%.
